# Measured values collected from several papers.
# Protocols differ between the studies behind these lines.
# Target: Tyrosine-protein kinase HCK (HCK, Homo sapiens, UniProt P08631)
SMILES,assay,conditions,quantity,result
Cc1ccc(NC(=O)c2ccc(C)c(C(F)(F)F)c2)cc1C#Cc1nn(C2CCC(O)CC2)c2ncnc(N)c12 (stereo not drawn),"enzyme activity, inhibitor",10 µM,remaining activity,-1%
CN(C)C1CCN(CC#Cc2nn(C3CCCC3)c3nc(NCc4ccccc4)ncc23)C1 (stereo not drawn),"enzyme activity, inhibitor, FRET",1 µM,inhibition,2%
O=C(Nc1ccc(Oc2ccc(F)cc2)cc1)N1CCc2ncccc2[C@H]1c1ccc(F)cc1,"cell-free assay, competition with immobilised ligand",1 µM,remaining binding,100%
CNc1cccc2cc(C(=O)Nc3ccc(C(=O)O)cc3)c(=O)[nH]c12,"enzyme activity, inhibitor",10 µM,inhibition,-12%
CN(C(=O)c1ccccc1)c1cc(N(C)c2ccc3c(c2)CCc2ccc(C(=O)NCCN4CCOCC4)cc2C3=O)ccc1F,"cell-free assay, competition with immobilised ligand",1 µM,remaining binding,100%
O=C(Nc1cnn(-c2csc(C(=O)NC3COC3)c2)c1)Nc1c(F)cccc1Cl,"enzyme activity, inhibitor",5 µM,remaining activity,91.3%
O=C(Nc1cccnn1)N1CC(C/C=C/c2cncc(Oc3ccc(C(F)(F)F)cn3)n2)C1,"cell-free assay, competition with immobilised ligand",1 µM,remaining binding,100%
COc1cc2ncnc(Nc3ccc(Oc4ccccc4)c(C)c3C)c2cc1OC,"enzyme activity, inhibitor",1 µM,inhibition,53%
CC(=O)N1CCC(c2ccc(C(=O)NC(=N)N)cc2C(F)(F)F)CC1,"cell-free assay, competition with immobilised ligand",1 µM,remaining binding,100%
CNC(=O)c1cc2c(Oc3ccc(NC(=O)C4(C(=O)Nc5ccc(F)cc5)CC4)cc3)ccnc2cc1OC,"enzyme activity, inhibitor, radiometric",1 µM,inhibition,98%
CS(=O)(=O)CCNCc1ccc(-c2ccc3ncnc(Nc4ccc(OCc5cccc(F)c5)c(Cl)c4)c3c2)o1,cell-free assay,0.5 µM,remaining signal,86.5%
Cc1sc(C(=O)NC2COC2)cc1-n1cc(NC(=O)Nc2c(F)cccc2Cl)cn1,"enzyme activity, inhibitor",10 µM,remaining activity,95%
Cc1ccc(C(=O)NCc2ccsc2)cc1C#Cc1cn(C(C)C)c2ncnc(N)c12,"enzyme activity, inhibitor",1 µM,activity vs control,4%
O=C1NC(=O)c2cc(Nc3ccc(F)cc3)c(Nc3ccc(F)cc3)cc21,cell-free assay,0.5 µM,remaining signal,88.3%
Cc1c(NC(=O)c2cc(C(N)=O)nc3cc(F)ccc23)c(C(F)(F)F)nn1Cc1ccc(C(C)(C)C)cc1,"cell-free assay, competition with immobilised ligand",1 µM,remaining binding,92%
Cc1ccc(NC(=O)c2ccc(CN3CCN(C)CC3)cc2)cc1Nc1nccc(-c2cncc(-c3oncc3C)c2)n1,"enzyme activity, inhibitor",0.5 µM,remaining activity,≤ 50%
Cc1ccc(Nc2nccc(N(C)c3ccc4c(C)n(C)nc4c3)n2)cc1S(N)(=O)=O,"enzyme activity, inhibitor",0.3 µM,inhibition,21%
O=S(=O)(NC1CCC(c2cc(F)ccc2F)(S(=O)(=O)c2ccc(Cl)cc2)CC1)C(F)(F)F (stereo not drawn),"cell-free assay, competition with immobilised ligand",1 µM,remaining binding,85%
COc1cc2c(N3CCN(C(=O)Nc4ccc(OC(C)C)cc4)CC3)ncnc2cc1OCCCN1CCCCC1,cell-free assay,0.5 µM,remaining signal,93.2%
CCCOc1ccc([C@@H]2[C@@H](C(=O)O)[C@H](c3ccc4c(c3)OCO4)CN2CC(=O)Nc2c(CC)cccc2CC)cc1,"cell-free assay, competition with immobilised ligand",1 µM,remaining binding,92%
Cc1ccc(C(=O)Nc2ccc(CN3CCN(C)CC3)c(C(F)(F)F)c2)cc1C#Cc1cnc2cccnn12,enzyme activity,23.5 nM,remaining activity,1.6%
COc1cc2ncnc(Nc3ccc(F)c(Cl)c3)c2cc1OCCCN1CCOCC1,cell-free assay,0.5 µM,remaining signal,73.3%
CNC(=O)c1ccc(Nc2ncc(C(F)(F)F)c(NCc3nccnc3N(C)S(C)(=O)=O)n2)cc1,"cell-free assay, competition with immobilised ligand",0.1 µM,remaining binding,100%
CCN(CC)CCNC(=O)c1c(C)[nH]c(/C=C2\C(=O)Nc3ccc(F)cc32)c1C,"enzyme activity, inhibitor",10 µM,inhibition,92%
